# Bioassay records (PubChem BioAssay)
# Sampled rows, rich in hits. Any-hit rate of the full collection: about 2.4%.
# PfM18AAP inh – blocks P. falciparum M18 aspartyl aminopeptidase; AID 1822; recombinant PfM18AAP, H-Glu-NHMec fluorogenic cleavage; inhibition, % at 7.35 µM; 290,000 tested, 1.2% active;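 active means inhibition above the campaign mean inhibition over all tested compounds plus 3 SD, cut at about 28% in these data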
# APOBEC3G inh – blocks human APOBEC3G single-stranded DNA deamination. Q9HC16. recombinant A3G, ssDNA deamination FAM/TAMRA fluorescence. inhibition, % at 20 µM. 330,000 tested, 0.28% active. AID 493012;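 active means inhibition of at least 40% at 20 µM, with no more than 30% in the related APOBEC3A deaminase screen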
# Target sequence (Q9HC16 whole entry, looked up): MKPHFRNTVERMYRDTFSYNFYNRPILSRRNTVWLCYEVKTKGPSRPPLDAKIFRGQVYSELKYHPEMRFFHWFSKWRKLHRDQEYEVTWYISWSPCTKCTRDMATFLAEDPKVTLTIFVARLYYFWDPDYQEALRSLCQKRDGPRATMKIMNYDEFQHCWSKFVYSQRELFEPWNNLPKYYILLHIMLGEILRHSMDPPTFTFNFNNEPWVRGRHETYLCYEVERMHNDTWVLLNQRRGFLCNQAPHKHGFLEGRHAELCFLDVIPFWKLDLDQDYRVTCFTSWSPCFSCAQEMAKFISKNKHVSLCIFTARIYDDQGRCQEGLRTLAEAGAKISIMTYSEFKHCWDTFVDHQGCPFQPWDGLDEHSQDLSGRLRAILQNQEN
# HKDC1 inh – blocks human hexokinase HKDC1 activity | inhibition, % at 20 µM | 340,000 tested, 0.16% active | recombinant HKDC1, G6PDH/diaphorase resazurin coupled fluorescence | AID 493160 | Q2TB90;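 active means inhibition above about 35% when tested at 20 µM, limit read from the data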
#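 Incubation: 90 min at room temperature in dark / Material: recombinant HKDC1 (HK5) hexokinase enzyme, produced in-house / Quantity: enzyme 5 µg/mL final / Compound: one dose of 20 µM, 1% DMSO / Reagent: glucose and ATP substrates / Buffer or medium: Tris pH 8.0 buffer with MgCl2, Tween-20, BSA, BME / Technique: resorufin fluorescence at 613 nm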
# UBC9 SUMO inh – blocks human SUMOylation mediated by UBC9. AID 2006. HTRF SUMOylation assay, SAE1/SAE2 + UBC9, in vitro. inhibition, % at 35 µM. 290,000 tested, 0.36% active; in the data active means inhibition above about 50%, passing the limit was not always enough
# PfG6PD inh – PfG6PD (Plasmodium falciparum) enzyme inhibition | 350,000 tested, 0.78% active | AID 504690 | inhibition, % at 20 µM | PfGluPho enzyme, NADPH resazurin-diaphorase fluorescence;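 active means inhibition reaching at least a set limit at 20 µM in the primary screen, cut at about 59% in these data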
# A3A deaminase – human APOBEC3A DNA deaminase inhibition; P31941; recombinant A3A, FAM/TAMRA ssDNA deamination fluorescence; inhibition, % at 20 µM; 330,000 tested, 0.41% active; AID 493011;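 active means at least 40% inhibition at 20 µM here, with at most 30% in a related deaminase screen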
# APOBEC3A confirm – confirmation of human APOBEC3A DNA deaminase inhibitors; AID 493151; shares compounds with A3A deaminase; 1,400 tested, 63% active; inhibition, % at 20 µM; recombinant A3A, ssDNA deaminase UDG fluorescence assay;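 active means inhibition reaching a set limit, 80% of the first screen's cutoff, at 20 µM in any replicate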
# UDG A3A counter – inhibits UDG, flagging false APOBEC3A inhibitors; shares compounds with A3A deaminase; inhibition, % at 20 µM; AID 504714; UDG counterscreen, FAM/TAMRA uracil oligo fluorescence; 1,000 tested, under 10 active; call rule not given here
# Hits are given with their value; - = inactive; . = no result shown; ! = a repeat was not active.
SMILES,PfM18AAP inh,APOBEC3G inh,HKDC1 inh,UBC9 SUMO inh,PfG6PD inh,A3A deaminase,APOBEC3A confirm,UDG A3A counter
COc1ccc(OCC(=O)Nn2c(-c3ccc(OC)cc3)nc3ccccc3c2=O)cc1,-,-,-,-,-,-,.,.
CCN1C(=NCCOC)N[C@@H](CCc2ccccc2)[C@H](C(=O)OC)[C@H]1C,-,-,-,-,-,46,66,-
Cc1ccc(/C=C2\SC(=S)N(C3CCS(=O)(=O)C3)C2=O)o1 (stereo unspecified),-,-,-,-,-,-,.,.
O=C(CSc1nccc(=O)[nH]1)N1N=C2/C(=C/c3ccco3)CCCC2C1c1ccco1 (stereo unspecified),-,-,-,-,-,46,34,-
O=C(N/N=C/c1c(F)cccc1Cl)c1ccc(Cn2cc(Br)cn2)o1,-,-,-,-,-,-,.,.
COc1ccc(-n2c(CNC(=O)COc3ccc(Cl)cc3)n[nH]c2=S)cc1,-,-,-,-,-,-,.,.
CCN1C(N(C)CCc2cccs2)=N[C@@H](c2ccccc2)C(C(=O)OC)=C1C,-,-,-,-,-,52.2,52.5,-
O=C(O)c1ccc(COc2ccc(/C=N/NC(=O)c3cccs3)cc2)cc1,-,-,-,-,-,51,-,.
COc1ccc(-c2cc(C(=O)N3CCN(c4ccccc4O)CC3)c3ccccc3n2)cc1,.,-,-,.,-,-,.,.
CN(C)S(=O)(=O)n1cc(/C=C(\NC(=O)c2ccccc2F)C(=O)NCCN2CCOCC2)c2ccccc21,.,.,.,.,-,.,.,.
COc1cccc(CN(CC(=O)NCc2ccc(F)cc2)C(=O)c2ccco2)c1,-,-,-,-,-,45,-,-
CC1CCN(Cc2c(O)ccc3c2O/C(=C\c2ccco2)C3=O)CC1,-,-,-,-,-,96.9,36.2,-
CCN(CC)c1cc(C)c2ccccc2n1,-,-,-,-,-,57,-,.
CCNc1nc(Oc2ccc(OC)cc2)cc(C(F)(F)F)n1,-,-,-,-,-,-,.,.
Nc1nc(NS(=O)(=O)c2ccc(Cl)cc2)nn1-c1ccccc1,-,-,-,-,-,-,.,.
O=C(CCC(=O)N1CCc2ccccc21)N1CCc2ccccc21,-,.,.,.,.,.,.,.
COc1cccc(CNC(=O)C2CCN(Cc3cnn(-c4ccccc4)c3-n3cccc3)CC2)c1,-,-,-,-,-,-,.,.
O=C(COC(=O)c1cc2c(s1)CCC2)Nc1ccc(F)cc1,-,-,-,-,-,45.2,48.7,-
Cc1nc2ccc(C(=O)O)cc2c2c1CC(C)S2 (stereo unspecified),-,-,-,-,-,43.0,46.2,-
CCN1C(=NCCCOC(C)C)N[C@@H](CCc2ccccc2)[C@H](C(=O)NCCCOC(C)C)[C@H]1C,.,-,-,.,-,42,58,-
CCCc1n(CC(O)COCc2ccccc2)c2ccccc2[n+]1C (stereo unspecified),-,-,-,-,-,58.0,68.6,-
Cc1ccc(Cl)cc1NC(=O)COc1ccccc1,-,-,-,-,-,-,.,.
Cc1ccc(/C(O)=C2\C(=O)C(=O)N(CC(C)O)C2c2cccc(F)c2)cc1 (stereo unspecified),-,-,-,-,-,-,.,.
CC1=CC(C)C(CN(CCC[N+](C)(C)C)C(=O)Nc2ccccc2)C(C)C1 (stereo unspecified),-,-,-,-,-,58,28,-
c1ccc2[nH]c(-c3ccnc4ccccc34)nc2c1,-,-,-,-,-,98!,-,.
SMILES,PfM18AAP inh,APOBEC3G inh,HKDC1 inh,UBC9 SUMO inh,PfG6PD inh,A3A deaminase,APOBEC3A confirm,UDG A3A counter
Cc1ccc(C(=O)O/N=C2\CC3CCC2(C)C3(C)C)cc1 (stereo unspecified),-,-,-,-,-,-,.,.
C[N+]1(CC(O)c2ccccc2)CCCCCC1 (stereo unspecified),-,-,-,-,-,69.4,63.9,-
COc1cc(/C=C(\C#N)C(N)=O)ccc1OCc1c(C)no[n+]1[O-],-,-,-,-,-,-,.,.
O=C(NCCc1ccccc1)C(c1ccccc1)N(C(=O)c1csnn1)C1CC1 (stereo unspecified),-,-,-,-,-,-,.,.
CC(C)[C@H](NC(=O)Cc1ccccc1)C(=O)OCc1cc(=O)n2c(n1)sc1ccccc12,-,-,-,-,-,43,-,.
Cn1c(N)c(C(=O)Nc2ccccc2F)sc1=S,-,-,-,-,-,-,.,.
